Apaf-1 inh – inhibitors of human Apaf-1 apoptosome, primary screen, biochemical, DEVD-Rh110 fluorescence, uHTS | reconstituted apoptosome caspase-3 activity | inhibition, % at 20 µM | 0.71% of 330,000 active; active means inhibition of at least 40% at 20 µM
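Assay system: Apoptosome proteins | Medium: pH 7.5 Hepes buffer with CHAPS, BSA, DTT | Also added: Cytochrome c and DEVD-Rh110 substrate | Times: 30 min plus 50 min, RT | Detection: Rhodamine 110 fluorescence at Ex 480/Em 540 nm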
TDP2 absorb – human TDP2 enzyme inhibitors, primary screen, biochemical, epi absorbance, recombinant enzyme | T5PNP hydrolysis, p-nitrophenol absorbance 415 nm | inhibition, % at 12.8 µM | 0.34% of 370,000 active;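 active means inhibition above the mean of all tested compounds plus 3 SD, set per campaign, cut at about 25% in these data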
Target sequence (O95551 whole entry, looked up): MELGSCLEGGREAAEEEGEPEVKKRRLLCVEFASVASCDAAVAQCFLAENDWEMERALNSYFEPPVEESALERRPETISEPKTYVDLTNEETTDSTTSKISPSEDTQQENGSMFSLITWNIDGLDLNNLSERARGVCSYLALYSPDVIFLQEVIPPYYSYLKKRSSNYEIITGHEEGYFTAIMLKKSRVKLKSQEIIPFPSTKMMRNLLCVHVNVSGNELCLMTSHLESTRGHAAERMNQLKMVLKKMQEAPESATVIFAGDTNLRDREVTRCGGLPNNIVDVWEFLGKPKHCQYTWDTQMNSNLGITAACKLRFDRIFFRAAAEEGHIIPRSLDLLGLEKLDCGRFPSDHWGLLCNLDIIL
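System – recombinant human TDP2 · Quantity – TDP2 enzyme at 120 nM final · Doses – single concentration, 12.8 µM nominal, with 1% DMSO · Incubation – 2 h at 37 °C · Measured by – epi absorbance of p-nitrophenol freed from T5PNP by hydrolysis · Read-out – % inhibition relative to enzyme-containing and enzyme-free wells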
GSTO1 inh – inhibitors of recombinant GSTO1, primary screen, counter-screen for RBBP9 inhibitor project, biochemical, fluorescence polarization; activity-based probe fluorescence polarization; inhibition, % at 5.96 µM; 1.1% of 300,000 active;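 active means inhibition above the campaign mean inhibition plus 3 SD, cut at about 35% in these data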
SUMO HTRF inh – inhibitors of in vitro SUMOylation cascade, primary screen, biochemical, HTRF, uHTS; SUMO-conjugating enzyme UBC9 (Homo sapiens), P63279; HTRF SUMOylation assay, SAE1/SAE2 + UBC9; inhibition, % at 35 µM; 0.36% of 290,000 active; AID 2006, 2009; in the data active means inhibition above about 50%, passing the limit was not always enough
Target sequence (P63279 whole entry, looked up): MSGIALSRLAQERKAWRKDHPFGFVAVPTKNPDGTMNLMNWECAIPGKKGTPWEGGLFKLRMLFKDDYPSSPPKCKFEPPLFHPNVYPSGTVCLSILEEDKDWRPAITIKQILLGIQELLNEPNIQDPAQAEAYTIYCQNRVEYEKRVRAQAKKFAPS
PAD4 inh – human PAD4 inhibitors, primary screen, biochemical, fluorescence polarization, 1536-well format; Protein-arginine deiminase type-4 (Homo sapiens), Q9UM07; recombinant PAD4, RCA probe fluorescence polarization; inhibition, % at 6.36 µM; 0.41% of 330,000 active; AID 485272, 2010;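 active means percent inhibition above a cutoff equal to the mean of all tested compounds plus 3 SD, cut at about 15% in these data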
JMJD2C inh – inhibitors of GASC-1 histone demethylase, primary screen, biochemical, fluorescence, DELFIA europium. 0.069% of 330,000 active. GST-JMJD2C(1-420) H3K9me3 demethylation. Lysine-specific demethylase 4C (Homo sapiens), Q9H3R0. inhibition, % at 2.35 µM. AID 2099, 2009;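 active means more than half of a compound's replicate wells show inhibition beyond 50%, single wells judged on their own value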;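 further: signal counts dimethyl H3K9 product captured on neutravidin plate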
PAD4 FP conf – human PAD4 inhibitors, confirmation, biochemical, fluorescence polarization | shares compounds with PAD4 inh | recombinant PAD4, RCA probe fluorescence polarization | inhibition, % at 6.36 µM | 28% of 1,200 active | AID 488796, 2010;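 active means mean inhibition across replicates above the hit cutoff set by the earlier primary screen, cut at about 15% in these data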;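 further: inhibitors block active-site labeling by the probe so polarization falls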
A number is an active result; n = inactive; u = inconclusive; x = no result shown. The list is not random: actives were taken first. Their share in the collection is about 1.6%.

SMILES | Apaf-1 inh | TDP2 absorb | GSTO1 inh | SUMO HTRF inh | PAD4 inh | JMJD2C inh | PAD4 FP conf
CCC(=O)N1CCN(c2nc(CC)nc3sc4c(c23)CCCC4)CC1 | n | n | n | n | n | n | x
CC(=O)c1cccc(NC(=O)COC(=O)CCC(=O)c2ccc(F)cc2)c1 | n | n | x | x | n | n | x
O=C(Oc1ccc[nH]c1=O)c1ccccc1 | x | n | x | x | x | x | x
CCOC(=O)C1=C(C)NC(=O)C(C#N)C1c1ccco1 (stereo not drawn) | n | n | n | n | 18.0 | n | n
O=C(Nc1ccc(Nc2ccccc2)cc1)c1ccccc1 | n | n | n | x | 46.5 | n | n
CCCN(C(=O)Cn1ncc2c(=O)oc3ccccc3c21)c1cccc(C)c1 | n | n | n | n | n | n | x
COC(=O)[C@H](CC(C)C)N1Cc2nnn(CC3CCCCC3)c2-c2cc(F)ccc2S1(=O)=O | x | n | x | x | x | x | x
CN(C)S(=O)(=O)c1cccc(C(=O)N/N=C\c2cccc(C#N)c2)c1 | x | n | x | x | x | x | x
COc1cc(N)c(C(=O)c2nccc3cc(OC)c(OC)cc23)cc1OC | n | n | n | n | n | n | x
CCN(CC)c1ccc(C=Nc2ccc(C)cc2)c(O)c1 | n | n | n | n | n | n | x
O=C1CCC(CNc2ccccc2)N1c1ccccc1 (stereo not drawn) | x | n | x | x | x | x | x
CCOC(=O)C1=C(C)N=c2s/c(=C\c3ccc(OCC(=O)O)c(OC)c3)c(=O)n2C1c1ccc(OC)cc1 (stereo not drawn) | n | n | n | n | 15.4 | n | n
CC(C)c1ccc(N2C(=O)CSC23C(=O)N2CCCc4cccc3c42)cc1 (stereo not drawn) | n | n | n | n | 15.5 | n | 19.6
CC1=CC(C)(C)N2C(=O)C3(C(C#N)=C(N)OC4=C3C(=O)CC(C)(C)C4)c3c(C)c(C)cc1c32 (stereo not drawn) | n | n | n | n | 40 | n | n
COc1ccccc1C1CC(c2cccs2)=Nc2ccccc2S1 (stereo not drawn) | n | n | n | n | 23 | n | n
Cn1c(=O)c2c(nc(OCc3ccccc3)n2C)n(C)c1=O | n | n | n | n | n | n | x
Clc1ccc(C[n+]2csc3ccccc32)cc1 | x | n | n | n | 19.1 | n | 33.7
CC(=O)C[C@H](O)CC(=O)[C@H]1OC(=O)CCCCCc2ccccc21 | n | n | x | x | n | n | x
COc1ccc(S(=O)(=O)N(C(C)=O)c2ccc3oc(=O)sc3c2)cc1 | n | n | n | n | 22 | n | n
COCc1cc(C)nc(SCC(=O)Nc2ccc3c(c2)n(C)c(=O)n3C)c1C#N | n | n | n | n | 196.8 | n | n
CNC(=O)c1nn(-c2ccc(C)cc2)ccc1=O | n | n | n | n | n | n | x
O=C(CCCCCN1C(=O)C2C3C=CC(C3)C2C1=O)Nc1cc(F)cc(F)c1 (stereo not drawn) | x | n | x | x | x | x | x
O=C(CN1c2cccc3cccc(c23)S1(=O)=O)Nc1ccc(S(=O)(=O)N2CCOCC2)cc1 | n | n | n | n | 16.5 | n | 31.6
Cc1ccccc1N1CCN(C(=S)c2ccc([N+](=O)[O-])cc2)CC1 | n | n | n | n | 19.5 | n | n
COC(=O)[C@]12C[C@H](CC(=O)NCCC(C)C)C(=O)N(Cc3ccc4c(c3)OCO4)C1=C[C@H](C(C)C)O[C@@H]2C1CC1 | x | n | x | x | x | x | x
SMILES | Apaf-1 inh | TDP2 absorb | GSTO1 inh | SUMO HTRF inh | PAD4 inh | JMJD2C inh | PAD4 FP conf
CCn1c(CSc2nnc(-c3ccoc3C)n2C)nc2cc(S(=O)(=O)N(C)C)ccc21 | n | n | n | x | 31.8 | n | n
O=c1oc2ccc(NS(=O)(=O)c3cccc4cccnc34)cc2s1 | n | n | n | n | 35.9 | n | 22.6
Cc1[nH]nc2c1C(c1ccc3c(c1)OCO3)C(C#N)=C(N)O2 (stereo not drawn) | n | n | n | n | n | n | x
O=C(Cc1cccs1)Nc1nnc(Cc2ccccc2)s1 | n | n | n | n | n | n | x
Cc1n[nH]c(C)c1S(=O)(=O)NCCc1ccccc1 | x | n | x | x | x | x | x
CN(C(=S)NC(=O)C12CC3CC(CC(C3)C1)C2)c1ccc(O)cc1 | n | n | x | x | 24 | n | n
CCc1cc(SC#N)cc(CC)c1NC(=O)CCl | n | n | 71 | n | 16 | n | n
COc1ccc(C2=NNC(=Nc3cc(S(=O)(=O)N(C)C)ccc3C)SC2)c(OC)c1 | n | n | n | n | 17.5 | n | n
CCc1cccc(NS(=O)(=O)c2ccc3c(c2)CCC(=O)N3)c1 | n | n | n | n | 16.3 | n | n
Cc1ccccc1C(=O)NNC(=O)CSc1nc2ccccc2c(=O)[nH]1 | n | n | n | n | 23.3 | n | n
O=C(NCCN1CCC(Cc2ccccc2)CC1)C1CCCN(S(=O)(=O)c2ccccc2)C1 (stereo not drawn) | x | n | x | x | x | x | x
Cc1nc2sc(C(=O)NC3CC3)c(N)c2c(C)c1Cl | x | n | x | x | x | x | x
COc1cc2c(C#N)c(N3CCOCC3)nc(N)c2c(N)n1 | n | n | n | n | 18 | u | n
CC(C)C[C@@H]1COc2cc(Br)ccc2S(=O)(=O)N1Cc1cn(CCC2OCCO2)nn1 | x | n | x | x | x | x | x
CC(CCc1ccccc1)NC(=O)CNC(=O)COc1ccccc1 (stereo not drawn) | n | n | n | n | 29.6 | n | n
Cc1cccc2c1NC(C)CC2C (stereo not drawn) | n | n | n | n | 15.4 | n | n
O=Cc1ccc(Sc2nnc(-c3ccccc3)o2)c([N+](=O)[O-])c1 | n | x | n | n | 24.2 | n | 23.7
Cc1ccc(-n2c(SCC(=O)Nc3ccc(S(=O)(=O)Nc4cc(C)nc(C)n4)cc3)nnc2-c2ccc(C(C)(C)C)cc2)cc1 | x | n | x | x | x | x | x
Cc1ccc(S(=O)(=O)N2CCN(CC(=O)N/N=C/c3ccc(C)o3)CC2)cc1 | n | n | n | n | n | n | x
CCn1c(CSc2nnc(-c3ccncc3)n2C)nc2cc(C(=O)O)ccc21 | n | n | n | n | 52.5 | n | 62.0
C[C@H]1CN([C@@H](C)CO)C(=O)c2cc(NS(=O)(=O)c3ccc(Cl)cc3)ccc2O[C@@H]1CN(C)CC1CCCCC1 | n | n | x | x | n | n | x
CC(C)Cn1c(N)c(C(=O)NCCN2CCOCC2)c2nc3ccccc3nc21 | n | n | n | n | n | n | x
COC(=O)[C@]12C[C@H](CC(=O)NCc3cccs3)C(=O)N(CCc3ccc(OC)c(OC)c3)C1=C[C@H](C1CCCC1)O[C@@H]2C | x | n | x | x | x | x | x
CCN(CC)S(=O)(=O)c1ccc(N=NC2=C(O)CCCC2=O)cc1 | n | n | n | n | 167.8 | n | n
CSCCCNC(=O)c1oc(=O)c2ccccc2c1-c1ccc(C)cc1 | x | n | x | x | x | x | x
S=c1[nH]nc(-c2cc(-c3ccccc3)n[nH]2)n1/N=C/c1cccc2ccccc12 | x | n | x | x | x | x | x
